Only some compounds are listed: those with a hit (about 3.8% of all), similar ones and a draw of the others.
SDO1 yeast rescue = growth rescue of sdo1-depleted yeast, primary screen, S. cerevisiae, bone marrow failure model; AID 817, 2007; actives 0.21% (n = 140,000); S. cerevisiae sdo1-depleted JHY4D growth rescue, OD600 30 h; active compounds read high; pdr5 snq2 efflux-pump mutant strain; z-score at 10 µM;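 active = z-score above 3 at both the 24 hr and the 30 hr optical density reads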
Measles CPE = compounds protecting cells from measles virus cytopathic effect, primary screen, measles RdRp inhibitor project, single point, MLSMR library, absorbance; Measles virus-infected cells, CPE protection; protection (pct of control), % at 4 µM; actives 1.5% (n = 140,000); in the data active = protection mostly above about 24%, no sharp cut-off; inactive = mostly below about 26%
RAM inhibit = inhibitors of the yeast RAM network, primary screen, dse1pr::URA3 reporter, 5-FOA selection; S. cerevisiae dse1pr::URA3 reporter, 5-FOA growth OD615, 2 d; analog-sensitive cbk1-as2 kinase mutant strain; inhibition, % at 50 µM; actives 1.8% (n = 190,000);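 active = inhibition above a set limit, 3 SD over mean compound inhibition, cut at about 8.4% in these data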;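 also: inhibition rescues growth on 5-FOA so higher OD means more RAM inhibition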
Yeast lifespan up = compounds extending yeast replicative lifespan, primary screen, S. cerevisiae, OD615; S. cerevisiae growth with nicotinamide; deaD strain in restrictive glucose medium; inhibition of the nicotinamide effect, % at 10 µM; actives 0.68% (n = 130,000);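 active = inhibition above a set limit, placed 3 SD over the median of all compounds, cut at about 26% in these data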
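System: Modified budding yeast, DeaD strain | Buffer or medium: Restrictive glucose medium | Also added: 1.5 mM nicotinamide | Doses: 10 µM single point, 0.25% DMSO | Schedule: 48 h compound exposure at 30 °C, humidified | Detection: Absorbance at 615 nm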
BB579 growth dn = growth inhibitors of yeast BB579 in restrictive medium, primary screen, yeast lifespan-shortening project, S. cerevisiae; inhibition, % at 10 µM; actives 0.51% (n = 140,000); OD615, 48 h;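 active = inhibition above a set limit, 3 SD over the mean compound inhibition, cut at about 44% in these data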
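test system = yeast BB579 (DeaD) | buffer or medium = restrictive CSMM-D medium | doses = single compound dose of 10 µM, 0.25% DMSO final | times = 4 h preincubation and 48 h exposure at 30 °C | technique = culture absorbance at 615 nm | benchmarks = amphotericin B 10 µg/mL, positive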
Hits are given with their value; i = inactive; nt = no result shown.

SMILES	SDO1 yeast rescue	Measles CPE	RAM inhibit	Yeast lifespan up	BB579 growth dn
O=C(CSc1nnnn1-c1cccnc1)NCc1cccs1	i	i	i	i	i
CCOC(=O)C(C(=O)OCC)c1cc(Br)c2noc3c2c1C(=O)c1ccccc1-3	i	i	i	46	i
O=C(CCS(=O)(=O)Cc1ccccc1F)NCc1ccccc1Cl	nt	nt	i	nt	nt
CCOC(=O)C(C)c1nc2ccccc2[nH]c1=O (stereo not given)	i	25	i	i	i
Cc1ccc(C(=O)COc2ccccc2N2C(=O)c3ccccc3C2=O)cc1	i	nt	8.8	i	i
Nc1c(Nc2ccccc2)c2ccccc2oc1=O	i	i	9.8	i	48.1
CCOC(=O)Nc1cccc(OCC(=O)Nc2ccccc2OCC)c1	i	i	9.6	i	i
O=[N+]([O-])c1ccc(N2CCN(C(=S)NCc3ccc(Cl)cc3)CC2)cc1	nt	nt	9.3	nt	nt
N#Cc1c(NC(=O)CCn2cnc3ccccc3c2=O)oc(-c2ccccc2)c1-c1ccccc1	i	i	i	i	i
CCOC(=O)Cc1csc(NS(=O)(=O)c2ccc(SC)cc2)n1	nt	nt	i	nt	nt
CC(C)Oc1ccc(C(CC(=O)NCc2ccco2)c2ccccc2)cc1 (stereo not given)	i	24	i	i	i
COc1ccc2nc(NC(=O)C(NS(=O)(=O)c3cccs3)C(C)C)sc2c1 (stereo not given)	i	i	8.8	i	i
CC(C)NC(=O)COC(=O)C1CSC2(c3ccc(Br)cc3)CCC(=O)N12 (stereo not given)	nt	nt	i	nt	nt
CN(C)/N=C/c1c(O)ccc2ccccc12	i	i	i	i	i
O=C(/C=C/c1ccc(Cl)cc1Cl)N1CCN(c2ccc([N+](=O)[O-])c(N3CCOCC3)c2)CC1	i	i	i	i	i
O=[N+]([O-])c1cccnc1N1CCN(c2ccc(F)cc2)CC1	nt	nt	i	nt	nt
O=C(CSc1nnc2ccccn12)Nc1cccc(S(=O)(=O)N2CCOCC2)c1	i	i	i	i	i
COc1ccc(C(=O)C(OC(=O)c2ccccc2Cl)c2ccccc2)cc1 (stereo not given)	i	i	11	i	i
CC(C)C(=O)NC(c1ccccc1)c1cc([N+](=O)[O-])c2cccnc2c1O (stereo not given)	i	i	i	i	74
CC(=O)Nc1ccc(C(=O)OCC(=O)N(Cc2ccccc2)C(C)(C)C)cc1	i	i	i	54	i
CCOC(=O)c1c(NC(=O)CC)sc(C(C)=O)c1C	i	i	i	i	i
CC(=O)C1=C(O)C(=O)N(CCCn2ccnc2)C1c1ccc(C)cc1 (stereo not given)	i	i	i	i	i
COc1ccccc1N1CCN(C(=O)Cc2c(C(=O)O)[nH]c3ccc(Cl)cc23)CC1	nt	nt	i	nt	nt
CC(C)(c1ccccc1)c1ccc(OCCn2cnc3ccccc3c2=O)cc1	i	i	8.7	i	i
NC(=S)Nc1nc2ccccc2[nH]c1=O	i	i	i	i	i
SMILES	SDO1 yeast rescue	Measles CPE	RAM inhibit	Yeast lifespan up	BB579 growth dn
N/C(Cc1ccc(Cl)cc1Cl)=N\OC(=O)c1cccs1	i	i	i	i	100
CC(=O)Nc1ccc(C(=O)OCc2ccc(Cl)cc2)cc1	i	i	i	i	i
O=C(/C=C/c1ccc2c(c1)OCO2)NCCSCc1cccc(Cl)c1	i	i	9.0	i	i
COc1c2c(nc3occc13)C(CCC(C)(C)O)(OC)C(O)CC2 (stereo not given)	i	76	i	i	i
O=C(C(=O)N1CCN(c2ccc(F)cc2)CC1)c1c[nH]c2ccccc12	nt	nt	10	nt	nt
CC(C)Oc1ccc2ccccc2c1C=O	i	24	i	i	i
Cc1ccc(N=C2CCCN2Cc2ccccc2)c(C#N)c1	i	i	i	nt	i
COc1ccc(C(=O)NCCCN2CCOCC2)cc1OC	i	66	i	i	i
Cc1ccnc(SCc2cc(=O)c(OC(=O)c3ccc(Br)o3)co2)n1	i	i	i	i	i
CCCC1COC(Cn2cncn2)(c2ccc(C)cc2)O1 (stereo not given)	i	i	i	i	94
O=C(NCCCO)C(=O)NCc1ccncc1	nt	nt	i	nt	nt
CCOC(=O)CNC(=O)N1CCCC(CCC(=O)NCc2ccc(F)c(F)c2)C1 (stereo not given)	nt	nt	i	nt	nt
CCCCC(NC(C)=O)c1nc2ccccc2n1CCCC (stereo not given)	i	i	i	i	i
Cc1cc(N2CCN(C(=O)c3ccco3)CC2)n2ncc(-c3ccccc3)c2n1	i	39	i	i	98
N#Cc1ccccc1OCC(=O)Nc1c(C(=O)C2CC2)oc2ccccc12	i	i	i	i	i
CCCC(=O)Nc1c(C(=O)OCC)[nH]c2ccccc12	i	39	i	i	i
O=C(CCC(=O)c1ccc(F)cc1)OC1CCOC1=O (stereo not given)	i	i	i	i	i
O=C(CN(c1ccc(Cl)cc1)S(=O)(=O)c1ccc(Cl)c([N+](=O)[O-])c1)NCCc1ccccc1	nt	nt	8.4	nt	nt
CCCNCc1cc(OC)c(OCC(=O)NCCc2ccccc2)cc1Br	i	i	i	i	i
COc1ccc(C(=O)CSc2nnc(-c3cc(C)cc(C)c3)o2)cc1	i	i	10.0	i	i
O=C1c2ccccc2-c2onc3ccc(Oc4ccccc4)c1c23	i	i	i	nt	i
O=C(Cc1ccc(Cl)cc1)N/N=C1\CCCc2ccccc21	i	i	i	i	i
C/C(O)=C(/C=Nc1ccccc1)C(=O)Nc1ccccc1	nt	nt	i	nt	nt
Cc1ccccc1C(=O)Oc1ccc(Sc2ccc(O)cc2)cc1	i	i	11	i	i
COC(=O)Cn1cnc2c1c(=O)n(C)c(=O)n2C	i	i	i	nt	i
SMILES	SDO1 yeast rescue	Measles CPE	RAM inhibit	Yeast lifespan up	BB579 growth dn
O=C1CCC/C(=N/NC(=O)C2CCN(S(=O)(=O)c3cccs3)CC2)C1	i	i	i	i	i
Clc1ccc(-c2nnn(Cc3nc4ccccc4s3)n2)cc1	i	i	i	i	i
O=C(COc1ccccc1)Nc1ccc(OC(F)(F)C(F)F)c(NC(=O)COc2ccccc2)c1	i	i	9.8	i	i
CN(C[C@H](Cc1ccccc1)N(C[C@H](c1ccccc1)N(CCc1ccccc1)N=O)N=O)N=O	nt	nt	8.8	nt	nt
COc1ccc(-c2csc(CCn3nc(C)cc3C)n2)cc1	nt	nt	i	nt	nt
COCCCn1c(=S)[nH]c2c(sc3ccccc32)c1=O	nt	nt	i	nt	nt
CC(C)OC(=O)CSc1nnc(-c2cccnc2)n1N	i	i	i	i	i
Cc1cc2cc(C=C(C#N)C#N)c(Cl)nc2cc1C	i	i	i	32	i
O=C(Nc1ccc(S(=O)(=O)NC2=NCCCCC2)cc1)c1ccc(=O)[nH]c1	nt	nt	i	nt	nt
Cc1ccc(C(=O)Nc2ccc3cn[nH]c3c2)cc1S(=O)(=O)N1CCOCC1	nt	nt	i	nt	nt

Source: PubChem (several laboratories)
